The source made the active and inactive calls. The rule behind the calls is not given here.
What was measured:
[1] = (§1) Growth inhibition of human A375P cells by MTT assay; format: functional
Method in brief: (§2)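 A375P cells grown in DMEM with 10% FBS and 1% penicillin/streptomycin at 37 °C in 5% CO2. Cells were detached with trypsin-EDTA, seeded at 5×10^3 cells/well and left 24 h. They were then treated with a 12-point three-fold serial dilution. Viability was read by MTT reduction assay as absorbance at 590 nm.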

[2] = (§3) Growth inhibition of human WM3629 cells by MTT assay; format: functional
Method in brief: (§4)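 WM3629 cells kept in Tu2% medium. They were seeded at 5×10^3 cells/well, rested 24 h, then exposed to a 12-point three-fold serial dilution. GI50 was taken from an MTT reduction assay read at 590 nm.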

[3] = Selectivity ratio of GI50 for human WM3629 cells to GI50 for human A375P cells; format: functional
WM3629 = assay: as §3; format: functional; method in brief: as §4
A375P = assay: as §1; format: functional; method in brief: as §2
[4] = Growth inhibition of human A375P cells at 8.05 uM by MTT assay relative to total growth; format: functional; conditions: read-out: GI
[5] = Growth inhibition of human A375P cells at 164 uM by MTT assay relative to total growth; format: functional; conditions: read-out: GI
[6] = target: Dual specificity mitogen-activated protein kinase kinase 1 (Homo sapiens) (UniProt Q02750); assay: Inhibition of MEK1 at 10 uM
Method in brief: (§5)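 Single-dose panel screen across 30 kinases at 10 µM, run in duplicate; % inhibition reported.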

[7] = target: Serine/threonine-protein kinase Chk1 (Homo sapiens) (UniProt O14757); assay: Inhibition of CHK1 at 10 uM; method in brief: as §5
[8] = target: Focal adhesion kinase 1 (Homo sapiens) (UniProt Q05397); assay: Inhibition of human FAK at 10 uM; method in brief: as §5
[9] = target: Serine/threonine-protein kinase PAK 4 (Homo sapiens) (UniProt O96013); assay: Inhibition of PAK4 at 10 uM; method in brief: as §5
Sequence of Serine/threonine-protein kinase PAK 4 (Homo sapiens) (O96013 whole entry, looked up): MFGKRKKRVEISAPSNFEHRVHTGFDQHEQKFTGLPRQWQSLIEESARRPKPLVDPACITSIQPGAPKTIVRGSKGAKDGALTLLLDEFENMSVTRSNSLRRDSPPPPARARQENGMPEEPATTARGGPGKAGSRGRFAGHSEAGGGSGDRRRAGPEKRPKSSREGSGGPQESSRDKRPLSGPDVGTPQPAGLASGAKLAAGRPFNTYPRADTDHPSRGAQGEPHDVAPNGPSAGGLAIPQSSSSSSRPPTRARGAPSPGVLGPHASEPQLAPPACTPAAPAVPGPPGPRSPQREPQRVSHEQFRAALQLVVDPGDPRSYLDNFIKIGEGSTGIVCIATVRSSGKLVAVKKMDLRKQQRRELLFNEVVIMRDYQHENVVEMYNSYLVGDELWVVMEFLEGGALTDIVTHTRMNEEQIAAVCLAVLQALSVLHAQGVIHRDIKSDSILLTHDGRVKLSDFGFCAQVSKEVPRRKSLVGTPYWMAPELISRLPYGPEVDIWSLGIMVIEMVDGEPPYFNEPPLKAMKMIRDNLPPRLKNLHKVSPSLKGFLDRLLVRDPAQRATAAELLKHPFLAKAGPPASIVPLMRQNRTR

[10] = target: ALK tyrosine kinase receptor (Homo sapiens) (UniProt Q9UM73); assay: Inhibition of ALK at 10 uM; method in brief: as §5
Sequence of ALK tyrosine kinase receptor (Homo sapiens) (Q9UM73 19-1620 limits assumed): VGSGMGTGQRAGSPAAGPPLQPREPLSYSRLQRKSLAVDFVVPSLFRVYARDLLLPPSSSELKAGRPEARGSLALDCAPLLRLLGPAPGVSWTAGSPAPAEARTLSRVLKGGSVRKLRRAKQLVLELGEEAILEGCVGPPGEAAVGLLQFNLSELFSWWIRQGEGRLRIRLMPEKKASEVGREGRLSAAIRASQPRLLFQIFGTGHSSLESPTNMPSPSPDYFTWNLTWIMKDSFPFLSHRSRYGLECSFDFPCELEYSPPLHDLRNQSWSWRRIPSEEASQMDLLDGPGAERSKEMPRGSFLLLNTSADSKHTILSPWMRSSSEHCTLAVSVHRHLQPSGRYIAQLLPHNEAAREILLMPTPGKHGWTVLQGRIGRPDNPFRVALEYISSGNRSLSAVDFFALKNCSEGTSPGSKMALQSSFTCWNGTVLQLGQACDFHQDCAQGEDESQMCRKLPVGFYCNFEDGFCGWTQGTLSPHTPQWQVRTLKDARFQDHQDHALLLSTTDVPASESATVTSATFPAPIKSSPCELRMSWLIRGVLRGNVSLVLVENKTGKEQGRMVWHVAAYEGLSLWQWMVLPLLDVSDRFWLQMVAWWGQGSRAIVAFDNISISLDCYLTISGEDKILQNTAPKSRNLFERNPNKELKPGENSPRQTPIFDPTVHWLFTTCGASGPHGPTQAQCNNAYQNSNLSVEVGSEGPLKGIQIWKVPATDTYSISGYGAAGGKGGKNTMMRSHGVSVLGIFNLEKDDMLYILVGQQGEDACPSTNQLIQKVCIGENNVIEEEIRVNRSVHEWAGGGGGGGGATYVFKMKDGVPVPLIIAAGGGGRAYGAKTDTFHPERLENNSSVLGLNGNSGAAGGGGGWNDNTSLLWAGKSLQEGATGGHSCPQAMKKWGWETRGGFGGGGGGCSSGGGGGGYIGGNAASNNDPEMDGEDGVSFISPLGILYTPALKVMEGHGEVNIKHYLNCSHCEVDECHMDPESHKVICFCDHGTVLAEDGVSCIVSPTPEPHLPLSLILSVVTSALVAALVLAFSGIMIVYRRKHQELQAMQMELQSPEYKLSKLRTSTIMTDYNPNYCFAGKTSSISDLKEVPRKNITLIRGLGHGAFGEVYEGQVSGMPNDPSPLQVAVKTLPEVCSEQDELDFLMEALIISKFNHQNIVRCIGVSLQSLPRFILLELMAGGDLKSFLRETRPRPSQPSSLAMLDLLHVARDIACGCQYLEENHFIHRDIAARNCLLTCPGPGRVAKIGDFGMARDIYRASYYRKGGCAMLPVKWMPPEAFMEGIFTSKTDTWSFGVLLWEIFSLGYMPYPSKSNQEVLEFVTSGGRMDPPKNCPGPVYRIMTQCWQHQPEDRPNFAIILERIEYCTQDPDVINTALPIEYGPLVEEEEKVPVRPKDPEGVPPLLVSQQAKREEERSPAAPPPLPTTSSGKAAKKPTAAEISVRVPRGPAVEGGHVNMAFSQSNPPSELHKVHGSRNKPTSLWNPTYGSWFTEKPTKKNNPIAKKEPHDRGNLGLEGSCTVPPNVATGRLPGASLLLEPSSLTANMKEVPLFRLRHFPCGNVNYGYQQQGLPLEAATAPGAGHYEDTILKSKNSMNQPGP

[11] = target: Mitogen-activated protein kinase 14 (Homo sapiens) (UniProt Q16539); assay: Inhibition of p38alpha at 10 uM; method in brief: as §5
[12] = target: DNA-dependent protein kinase catalytic subunit (Homo sapiens) (UniProt P78527); assay: Inhibition of DNA-PK at 10 uM; method in brief: as §5
[13] = target: Tyrosine-protein kinase SYK (Homo sapiens) (UniProt P43405); assay: Inhibition of SYK at 10 uM; method in brief: as §5
[14] = target: Cyclin-dependent kinase 5/CDK5 activator 1 (Homo sapiens) (UniProt Q00535+Q15078); assay: Inhibition of CDK5/p25 at 10 uM; format: protein-complex assay; method in brief: as §5
[15] = target: RAF proto-oncogene serine/threonine-protein kinase (Homo sapiens) (UniProt P04049); assay: Inhibition of cRAF at 10 uM; method in brief: as §5
Sequence of RAF proto-oncogene serine/threonine-protein kinase (Homo sapiens) (P04049 whole entry): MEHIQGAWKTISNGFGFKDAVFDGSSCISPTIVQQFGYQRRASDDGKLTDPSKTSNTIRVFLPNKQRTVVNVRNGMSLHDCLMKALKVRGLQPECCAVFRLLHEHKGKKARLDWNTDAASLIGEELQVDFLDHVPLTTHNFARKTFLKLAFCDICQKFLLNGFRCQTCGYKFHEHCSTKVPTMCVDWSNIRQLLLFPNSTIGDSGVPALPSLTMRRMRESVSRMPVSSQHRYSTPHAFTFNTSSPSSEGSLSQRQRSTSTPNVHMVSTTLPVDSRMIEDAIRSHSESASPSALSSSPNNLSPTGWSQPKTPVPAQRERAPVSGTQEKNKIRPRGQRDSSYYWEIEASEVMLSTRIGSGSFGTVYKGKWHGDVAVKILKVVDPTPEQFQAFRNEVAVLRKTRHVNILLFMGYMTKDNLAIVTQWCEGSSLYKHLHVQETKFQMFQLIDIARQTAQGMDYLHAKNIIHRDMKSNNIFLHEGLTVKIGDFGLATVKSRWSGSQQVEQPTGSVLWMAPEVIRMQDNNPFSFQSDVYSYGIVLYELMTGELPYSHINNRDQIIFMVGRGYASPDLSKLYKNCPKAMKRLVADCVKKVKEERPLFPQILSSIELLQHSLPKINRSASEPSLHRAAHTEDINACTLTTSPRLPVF

[16] = target: Cyclin-dependent kinase 1/cyclin B1 (Homo sapiens) (UniProt P06493+P14635); assay: Inhibition of CDK1/cyclin B at 10 uM; format: protein-complex assay; method in brief: as §5
[17] = target: BDNF/NT-3 growth factors receptor (Homo sapiens) (UniProt Q16620); assay: Inhibition of TrkB at 10 uM; method in brief: as §5
[18] = target: RAC-alpha serine/threonine-protein kinase (Homo sapiens) (UniProt P31749); assay: Inhibition of AKT1 at 10 uM; method in brief: as §5
[19] = target: Epidermal growth factor receptor (Homo sapiens) (UniProt P00533); assay: Inhibition of EGFR at 10 uM; method in brief: as §5
[20] = target: Receptor-type tyrosine-protein kinase FLT3 (Homo sapiens) (UniProt P36888); assay: Inhibition of human FLT3 at 10 uM; method in brief: as §5
[21] = target: Mitogen-activated protein kinase 1 (Homo sapiens) (UniProt P28482); assay: Inhibition of ERK2 at 10 uM; method in brief: as §5
[22] = target: Ribosomal protein S6 kinase beta-1 (Homo sapiens) (UniProt P23443); assay: Inhibition of p70S6K at 10 uM; method in brief: as §5
[23] = Inhibition of PKA at 10 uM
Method in brief: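 Single-concentration screen at 10 µM within a 30-kinase panel, run in duplicate; read-out is percent inhibition of kinase activity.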

[24] = target: Macrophage-stimulating protein receptor (Homo sapiens) (UniProt Q04912); assay: Inhibition of RON at 10 uM; method in brief: as §5
[25] = target: Serine/threonine-protein kinase mTOR (Homo sapiens) (UniProt P42345); assay: Inhibition of mTOR at 10 uM; method in brief: as §5
[26] = target: Insulin-like growth factor 1 receptor (Homo sapiens) (UniProt P08069); assay: Inhibition of IGF1R at 10 uM; method in brief: as §5
[27] = target: Myotonin-protein kinase (Homo sapiens) (UniProt Q09013); assay: Inhibition of DMPK at 10 uM; method in brief: as §5
Sequence of Myotonin-protein kinase (Homo sapiens) (Q09013 whole entry): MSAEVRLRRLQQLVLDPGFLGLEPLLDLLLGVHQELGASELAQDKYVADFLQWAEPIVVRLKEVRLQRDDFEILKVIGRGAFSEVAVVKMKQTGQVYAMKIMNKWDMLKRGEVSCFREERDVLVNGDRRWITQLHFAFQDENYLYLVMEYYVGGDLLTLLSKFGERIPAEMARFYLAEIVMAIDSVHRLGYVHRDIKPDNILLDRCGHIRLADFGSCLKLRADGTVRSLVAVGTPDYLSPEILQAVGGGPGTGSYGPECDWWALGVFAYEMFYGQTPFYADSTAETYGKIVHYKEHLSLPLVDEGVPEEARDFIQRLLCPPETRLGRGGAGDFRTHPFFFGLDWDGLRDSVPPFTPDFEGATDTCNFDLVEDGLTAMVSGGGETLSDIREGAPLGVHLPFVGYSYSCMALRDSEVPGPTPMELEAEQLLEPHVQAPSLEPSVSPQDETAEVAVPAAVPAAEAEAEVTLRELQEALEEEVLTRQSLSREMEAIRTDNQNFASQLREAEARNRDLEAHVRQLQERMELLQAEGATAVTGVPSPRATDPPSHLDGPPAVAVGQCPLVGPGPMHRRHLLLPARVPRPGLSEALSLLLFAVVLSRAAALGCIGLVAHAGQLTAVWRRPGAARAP

[28] = target: Tyrosine-protein kinase Lyn (Homo sapiens) (UniProt P07948); assay: Inhibition of LYN at 10 uM; method in brief: as §5
[29] = target: Tyrosine-protein kinase JAK3 (Homo sapiens) (UniProt P52333); assay: Inhibition of JAK3 at 10 uM; method in brief: as §5
Sequence of Tyrosine-protein kinase JAK3 (Homo sapiens) (P52333 whole entry): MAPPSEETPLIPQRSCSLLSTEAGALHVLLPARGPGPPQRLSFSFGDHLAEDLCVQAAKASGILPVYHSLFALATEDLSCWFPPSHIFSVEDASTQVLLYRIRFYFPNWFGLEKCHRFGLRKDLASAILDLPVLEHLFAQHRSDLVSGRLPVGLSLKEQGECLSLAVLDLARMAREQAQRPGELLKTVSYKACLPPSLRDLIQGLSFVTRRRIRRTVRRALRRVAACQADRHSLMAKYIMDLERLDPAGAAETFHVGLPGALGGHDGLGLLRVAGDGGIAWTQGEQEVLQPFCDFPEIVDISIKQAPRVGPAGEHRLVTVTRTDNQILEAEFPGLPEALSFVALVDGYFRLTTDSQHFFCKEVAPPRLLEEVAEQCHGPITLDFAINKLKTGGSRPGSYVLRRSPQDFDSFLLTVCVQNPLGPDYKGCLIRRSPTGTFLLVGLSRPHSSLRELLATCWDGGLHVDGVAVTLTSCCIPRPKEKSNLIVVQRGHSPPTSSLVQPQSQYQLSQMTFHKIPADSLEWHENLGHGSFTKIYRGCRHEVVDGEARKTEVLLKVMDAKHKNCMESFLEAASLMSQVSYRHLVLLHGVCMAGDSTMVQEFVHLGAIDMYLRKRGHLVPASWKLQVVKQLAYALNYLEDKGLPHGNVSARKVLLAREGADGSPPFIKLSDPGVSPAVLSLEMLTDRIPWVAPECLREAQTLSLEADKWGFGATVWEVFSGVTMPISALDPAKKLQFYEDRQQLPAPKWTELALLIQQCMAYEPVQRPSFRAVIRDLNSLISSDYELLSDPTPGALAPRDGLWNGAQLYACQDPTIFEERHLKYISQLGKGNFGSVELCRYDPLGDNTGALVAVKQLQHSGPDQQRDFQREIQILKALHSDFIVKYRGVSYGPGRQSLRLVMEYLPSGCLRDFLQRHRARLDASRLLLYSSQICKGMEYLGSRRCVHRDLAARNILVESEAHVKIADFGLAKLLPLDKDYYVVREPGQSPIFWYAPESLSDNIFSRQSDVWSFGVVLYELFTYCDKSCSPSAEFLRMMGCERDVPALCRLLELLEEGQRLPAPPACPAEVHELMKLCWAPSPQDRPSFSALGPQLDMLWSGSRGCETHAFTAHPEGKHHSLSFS

[30] = target: Cyclin-dependent kinase 2/cyclin E1 (Homo sapiens) (UniProt P24864+P24941); assay: Inhibition of CDK2/cyclin E at 10 uM; format: protein-complex assay; method in brief: as §5
[31] = target: Proto-oncogene tyrosine-protein kinase ROS (Homo sapiens) (UniProt P08922); assay: Inhibition of ROS at 10 uM; method in brief: as §5
[32] = target: Protein kinase C alpha type (Homo sapiens) (UniProt P17252); assay: Inhibition of PKCalpha at 10 uM; method in brief: as §5
[33] = target: Mitogen-activated protein kinase 8 (Homo sapiens) (UniProt P45983); assay: Inhibition of JNK1 at 10 uM; method in brief: as §5
[34] = target: Glycogen synthase kinase-3 beta (Homo sapiens) (UniProt P49841); assay: Inhibition of GSK3-beta at 10 uM; method in brief: as §5
Sequence of Glycogen synthase kinase-3 beta (Homo sapiens) (P49841 whole entry, looked up): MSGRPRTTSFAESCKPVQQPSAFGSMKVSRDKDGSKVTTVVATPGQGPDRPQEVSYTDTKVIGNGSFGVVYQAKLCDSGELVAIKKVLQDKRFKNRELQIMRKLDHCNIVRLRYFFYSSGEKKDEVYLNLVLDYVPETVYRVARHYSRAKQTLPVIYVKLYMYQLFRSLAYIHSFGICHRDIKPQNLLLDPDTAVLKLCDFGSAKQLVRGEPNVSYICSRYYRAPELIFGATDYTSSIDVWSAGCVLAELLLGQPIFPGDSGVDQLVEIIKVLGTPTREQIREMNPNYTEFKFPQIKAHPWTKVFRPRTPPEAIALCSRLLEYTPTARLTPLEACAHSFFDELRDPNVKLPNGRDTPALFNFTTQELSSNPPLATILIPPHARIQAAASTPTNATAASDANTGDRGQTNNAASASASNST

[35] = target: Proto-oncogene tyrosine-protein kinase Src (Homo sapiens) (UniProt P12931); assay: Inhibition of c-Src at 10 uM; method in brief: as §5

Compound: CNC(=O)c1cc(Oc2ccc(NC(=O)Nc3ccc(Cl)c(C(F)(F)F)c3)cc2)ccn1 [SORAFENIB]
- GI50 [1]: 5.58 µM
- GI50 [2]: 0.78 µM

Compound: C[C@H](O)CNc1nccc(-n2ccnc2-c2cccc(NC(=O)c3coc(-c4cc(C(F)(F)F)ccc4Cl)c3)c2)n1
- RatioGI50 [3]: 5
- GI50 (WM3629): inactive

Compound: C[C@H](O)CNc1nccc(-n2ccnc2-c2cccc(NC(=O)c3ccc(N4CCOCC4)c(C(F)(F)F)c3)c2)n1
- GI50 [1]: 28.3 µM
- RatioGI50 [3]: 5
- GI50 [2]: 7.37 µM

Compound: C[C@H](O)CNc1nccc(-n2ccnc2-c2ccc(NC(=O)c3cc(-c4ccc(Cl)cc4)on3)cc2)n1
- GI50 [1]: > 100 µM
- GI50 [2]: > 100 µM

Compound: C[C@H](O)CNc1nccc(-n2ccnc2-c2ccc(NC(=O)Nc3ccc(Cl)c(Cl)c3)cc2)n1
- GI50 [1]: 17.8 µM
- GI50 [2]: 2.45 µM

Compound: C[C@H](O)CNc1nccc(-n2ccnc2-c2ccc(NC(=O)c3ncc(-c4ccncc4)s3)cc2)n1
- GI50 [1]: 139 µM
- GI50 [2]: > 100 µM

Compound: C[C@H](O)CNc1nccc(-n2ccnc2-c2ccc(NC(=O)Nc3cccc(C(F)(F)F)c3)cc2)n1
- GI50 [1]: 7.19 µM
- GI50 [2]: 12.9 µM

Compound: C[C@H](O)CNc1nccc(-n2ccnc2-c2cccc(NC(=O)c3cc(N4CCN(C)CC4)cc(C(F)(F)F)c3)c2)n1
- GI50 [1]: 10.4 µM
- RatioGI50 [3]: 5
- GI50 [2]: 9.13 µM

Compound: C[C@H](O)CNc1nccc(-n2ccnc2C(=O)c2ccc(NC(=O)Nc3ccc(Cl)c(C(F)(F)F)c3)cc2)n1
- GI50 [1]: 9.29 µM
- GI50 [2]: 3.51 µM

Compound: COc1ccc(-c2cc(C(=O)Nc3cccc(-c4nccn4-c4ccnc(NC[C@H](C)O)n4)c3)co2)cc1
- GI50 (A375P): inactive
- RatioGI50 [3]: 5
- GI50 [2]: 22.3 µM

Compound: C[C@H](O)CNc1nccc(-n2ccnc2-c2cccc(NC(=O)Nc3ccc(N4CCOCC4)c(C(F)(F)F)c3)c2)n1
- GI50 [1]: 34.6 µM
- RatioGI50 [3]: 5
- GI50 [2]: 3.28 µM

Compound: C[C@H](O)CNc1nccc(-n2ccnc2-c2ccc(NC(=O)Nc3ccc(Cl)c(C(F)(F)F)c3)cc2)n1
- GI50 [1]: 10.1 µM
- GI50 [2]: 4.43 µM

Compound: COc1ccc(-c2cc(C(=O)Nc3ccc(-c4nccn4-c4ccnc(NC[C@H](C)O)n4)cc3)co2)cc1
- GI50 [1]: 8.05 µM
- GI50 [2]: > 100 µM
- inhibition of growth at 8.05 µM [4]: < 66%

Compound: Cc1cn(-c2cc(C(=O)Nc3cccc(-c4nccn4-c4ccnc(NC[C@H](C)O)n4)c3)cc(C(F)(F)F)c2)cn1
- GI50 [1]: 6.72 µM
- RatioGI50 [3]: 5
- GI50 [2]: 3.49 µM

Compound: C[C@H](O)CNc1nccc(-n2ccnc2C(=O)c2ccc(NC(=O)c3ccc(Cl)c(C(F)(F)F)c3)cc2)n1
- GI50 [1]: 2.51 µM
- GI50 [2]: 1.37 µM

Compound: C[C@H](O)CNc1nccc(-n2ccnc2-c2cccc(NC(=O)Nc3cccc(C(F)(F)F)c3)c2)n1
- GI50 [1]: 19.2 µM
- RatioGI50 [3]: 5
- GI50 [2]: 7.86 µM

Compound: C[C@H](O)CNc1nccc(-n2ccnc2-c2cccc(NC(=O)c3cc(-c4ccc(Cl)cc4)on3)c2)n1
- GI50 [1]: 164 µM
- RatioGI50 [3]: 5
- GI50 [2]: > 100 µM
- inhibition of growth at 164 µM [5]: < 66%

Compound: C[C@H](O)CNc1nccc(-n2ccnc2-c2cccc(NC(=O)c3cccc(C(F)(F)F)c3)c2)n1
- GI50 (A375P): inactive
- RatioGI50 [3]: 5
- GI50 (WM3629): inactive

Compound: C[C@H](O)CNc1nccc(-n2ccnc2-c2cccc(NC(=O)Nc3cccc(Cl)c3)c2)n1
- GI50 [1]: 85.8 µM
- RatioGI50 [3]: 5
- GI50 [2]: > 100 µM

Compound: C[C@H](O)CNc1nccc(-n2ccnc2-c2cccc(NC(=O)Nc3ccc(Cl)c(C(F)(F)F)c3)c2)n1
- GI50 [1]: 58.2 µM
- RatioGI50 [3]: 5
- GI50 [2]: > 100 µM

Compound: C[C@H](O)CNc1nccc(-n2ccnc2-c2ccc(NC(=O)c3ccc(N4CCOCC4)c(C(F)(F)F)c3)cc2)n1
- GI50 [1]: > 100 µM
- GI50 [2]: > 100 µM

Compound: C[C@H](O)CNc1nccc(-n2ccnc2-c2cccc(NC(=O)Nc3ccc(Cl)c(Cl)c3)c2)n1
- GI50 [1]: 5.93 µM
- RatioGI50 [3]: 5
- GI50 [2]: 0.65 µM

Compound: C[C@H](O)CNc1nccc(-n2ccnc2-c2cccc(NC(=O)c3ncc(-c4ccncc4)s3)c2)n1
- GI50 [1]: > 100 µM
- RatioGI50 [3]: 5
- GI50 [2]: 13.8 µM

Compound: Cc1ccc2nc(NC(=O)Nc3cccc(-c4nccn4-c4ccnc(NC[C@H](C)O)n4)c3)sc2c1
- GI50 [1]: 19.4 µM
- RatioGI50 [3]: 5
- GI50 [2]: 4.54 µM

Compound: C[C@H](O)CNc1nccc(-n2ccnc2-c2ccc(NC(=O)c3cc(N4CCOCC4)cc(C(F)(F)F)c3)cc2)n1
- GI50 [1]: 35.6 µM
- GI50 [2]: 2.25 µM

Compound: C[C@H](O)CNc1nccc(-n2ccnc2-c2cccc(NC(=O)c3ccc(Cl)c(C(F)(F)F)c3)c2)n1
- inhibition [6]: < 0%
- GI50 [1]: 4.49 µM
- inhibition [7]: 5.9%
- inhibition [8]: 0%
- inhibition [9]: < 0%
- inhibition [10]: 0.8%
- RatioGI50 [3]: 5
- inhibition [11]: 89%
- inhibition [12]: 9.4%
- inhibition [13]: 13%
- inhibition [14]: 2.4%
- inhibition [15]: 99%
- inhibition [16]: 21%
- inhibition [17]: < 0%
- inhibition [18]: 5.1%
- inhibition [19]: 1.7%
- inhibition [20]: 82%
- inhibition [21]: 10%
- GI50 [2]: 0.62 µM
- inhibition [22]: 17%
- inhibition [23]: 6.8%
- inhibition [24]: 5%
- inhibition [25]: 1.5%
- inhibition [26]: 3.6%
- inhibition [27]: 7.6%
- inhibition [28]: 21%
- inhibition [29]: 0.21%
- inhibition [30]: < 0%
- inhibition [31]: 0.19%
- inhibition [32]: 1.1%
- inhibition [33]: < 0%
- inhibition [34]: 14%
- inhibition [35]: < 0%

Compound: C[C@H](O)CNc1nccc(-n2ccnc2-c2ccc(NC(=O)c3coc(-c4cc(C(F)(F)F)ccc4Cl)c3)cc2)n1
- GI50 [1]: 2.23 µM
- GI50 [2]: > 100 µM

Compound: C[C@H](O)CNc1nccc(-n2ccnc2-c2ccc(NC(=O)Nc3cccc(Cl)c3)cc2)n1
- GI50 [1]: 3.19 µM
- GI50 [2]: 4.99 µM

Compound: C[C@H](O)CNc1nccc(-n2ccnc2-c2ccc(NC(=O)c3ccc(Cl)c(C(F)(F)F)c3)cc2)n1
- GI50 [1]: 79.2 µM
- GI50 [2]: > 100 µM
